Assay outcomes (PubChem BioAssay)
Shown is part of a subset that was picked to be rich in hits.
NALP1 yeast inh: NALP1 inflammasome inhibitors in reconstituted yeast, colorimetric, S. cerevisiae, triplicate retest; inhibition, % at 10 µM; 0.61% of 280,000 active; AID 2071, 2009; S. cerevisiae NALP1/ASC/caspase-1 growth, X-gal OD620, 72 h; in the data active = inhibition mostly above about 24%, no sharp cut-off; inactive = mostly below about 32%
Calb FLC: C. albicans growth inhibition with fluconazole, primary screen, CaCi-2 strain, Alamar Blue fluorescence; C. albicans CaCi-2 + fluconazole, 48 h; growth inhibition, % (test concentration not listed); 0.57% of 300,000 active;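 active = growth inhibition above about 58% in most replicates, limit read from the data, passing the limit was not always enough; inconclusive = exactly half the replicates above a set limit; inactive = most replicates below a set limit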;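 note: all wells also contain fluconazole at 8 µg/ml as a sub-toxic cotreatment; 0% = median of DMSO wells and 100% = median of geldanamycin control wells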
T cruzi inh: inhibitors of intracellular T. cruzi growth, primary screen, luminescence, NIH3T3 host cells; 1.4% of 300,000 active; inhibition, % (no concentration beside the values); T. cruzi beta-gal in NIH3T3, 90 h;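 active = mean inhibition across valid replicates above about 55%, limit read from the data; inconclusive = mean below that limit but half or more replicates reach it; inactive = mean below it, under half of replicates reach it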;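 note: signal also drops with host cell toxicity which is not excluded here; 0% = plate median of DMSO wells and 100% = zero luminescence signal; higher percent means less beta-gal luminescence so fewer parasites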
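System: Mouse NIH/3T3 fibroblasts infected with β-gal-expressing T. cruzi Tulahuen C4 | Quantity: NIH/3T3 cells, 5,000 per well | Reagent: 5000 reporter trypomastigotes per well | Dosing: Compound pinned at 50 nL/well, DMSO | Schedule: 3 h host attachment, then at least 90 h co-culture | Detection: GalScreen luminescence, 60 min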
L major viab: Leishmania major promastigote growth inhibition, primary screen; AID 1063, 2008; Leishmania major promastigotes, resazurin fluorescence viability; 9% of 200,000 active; inhibition, % at 10 µM; in the data active = inhibition above about 50%;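 note: promastigotes grown with compound for 44 hours at 28 °C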
PolyA inh: polyadenylation inhibitors in yeast reporter cells, primary screen, luminescence, S. cerevisiae; S. cerevisiae SKY197-pL101 polyadenylation reporter, beta-gal luminescence; efflux-impaired pdr1/pdr3 knockout yeast; score 100 = 6 SD above DMSO; activity score, % at 12 µM; 0.02% of 300,000 active; AID 1875, 2009;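 active = lowest replicate activity score at least 50, where 100 means six control SD above control mean; inconclusive = lowest score under 50 but half or more replicates reach 50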;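 note: yeast exposed to compound for 9 h at 30 °C; higher score means more reporter readthrough which indicates perturbed polyadenylation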
NLRP3 yeast inh: NALP3 inflammasome inhibitors in reconstituted yeast, primary screen, luminescence, uHTS | AID 2825, 2010 | inhibition, % at 10 µM | 0.39% of 330,000 active | Yeast reconstituted NLRP3/ASC/caspase-1, beta-gal luminescence, 24 h;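 active = inhibition of 50% or more; inactive = inhibition below 50%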;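 note: plate controls were induced DMSO wells for no effect and uninduced yeast grown without galactose for full effect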
Numbers without * were called inactive; ? = inconclusive; . = no result given.

SMILES | NALP1 yeast inh | Calb FLC | T cruzi inh | L major viab | PolyA inh | NLRP3 yeast inh
COc1ccc(NS(=O)(=O)c2cccc(C(=O)N/N=C/c3cn(-c4ccccc4)nc3-c3ccccc3)c2)cc1 | . | 1 | -1 | . | 1 | 2
CCOC(=O)C1CCN(C(=O)Nc2ccc3nc(-c4ccco4)c(-c4ccco4)nc3c2)CC1 | 28 | ? | -8 | 96* | -4 | 21
CN(C)S(=O)(=O)c1ccc(C(=O)NCC(=O)N/N=C/c2ccccc2Cl)cc1 | 25 | ? | 6 | 68* | 5 | 11
COc1ccc(CCNc2ccc(C(CC(N)=O)NC(=O)c3cc(OC)ccc3OC)cc2[N+](=O)[O-])cc1 (stereo not given) | 8 | -11 | 8 | . | -21 | 18
CC(C)(C)n1nnnc1C(c1ccc(F)cc1)N(Cc1ccc(F)cc1)Cc1ccco1 (stereo not given) | 33 | 14 | 34 | 18 | -33 | 4
CC1CCN(S(=O)(=O)c2cn(CC(=O)Nc3ccc(C#N)cc3)cn2)CC1 | 11 | 6 | -15 | . | 6 | 9
O=C(NC(=S)NNC(=O)[C@H]1C[C@@H]1c1ccccc1)c1cccc(F)c1 | 2 | 61 | 58* | . | -50 | 26
Cc1ncc(CN2CCC(CO)(CCc3ccccc3)CC2)s1 | 11 | 4 | 11 | 84* | 7 | 15
CCN(CC(=O)NCc1ccc(Cl)cc1)C(=O)Cc1ccccc1[N+](=O)[O-] | 21 | 11 | 3 | . | 25 | 6
COc1ccc(NCC(=O)N/N=C/c2cc([N+](=O)[O-])ccc2N2CCCC2)cc1 | 24 | 0 | 18 | 18 | -1 | 14
CCOC(=O)c1ccc(N2C(=O)CC(Sc3nnc(C)s3)C2=O)cc1 (stereo not given) | 40* | 2 | 11 | -2 | 23 | 28
CCCCCCc1c(C)nc(-n2[nH]c(C)c(CCO)c2=O)[nH]c1=O | 0 | 93* | -15 | 2 | 6 | 22
CCOC(=O)c1c(N)n(-c2ccc(N)cc2)c2nc3ccccc3nc12 | 21 | 26 | -3 | 1 | 0 | -11
CCN1CCCc2cc(CN(CCN3CCOCC3)C(=S)Nc3ccc(OC)c(Cl)c3)ccc21 | 4 | 2 | 59* | -3 | -14 | 20
Cc1ccc(C(=O)C(C)Oc2ccc3ccc(=O)oc3c2)cc1 (stereo not given) | 4 | -1 | -4 | . | -9 | 26
C/C(=C\C(=O)c1ccccc1)Nc1ccc(O)cc1 | 18 | -2 | -16 | 17 | -16 | -8
NC(=O)c1nn(-c2ccccc2)nc1NC(=O)Cn1nnc(-c2ccccc2)n1 | 23 | -5 | -13 | -5 | 2 | 14
O=C(CCS(=O)(=O)c1ccc(Cl)cc1)NC1CCCC1 | . | . | . | . | . | 11
CC(=O)N=c1sc(C(C)(C)C)c(C)n1C | 12 | 5 | 5 | -4 | 30 | 18
O=[N+]([O-])c1ccc(CP(=O)(c2ccccc2)c2ccccc2)cc1 | -1 | 4 | -9 | . | -13 | -6
CCCCC1(C)Nc2ccccc2-c2nc3ccccc3n21 (stereo not given) | -2 | -17 | 9 | 74* | 18 | 20
Cc1ccc(C(C(=O)NC2CCCCC2)N(Cc2cccnc2)C(=O)C2COc3ccccc3O2)o1 (stereo not given) | -12 | 11 | 33 | 64* | 0 | -12
Cc1cc(Cl)c(S(=O)(=O)N2CCCCCC2)cc1OCC(N)=O | 2 | . | . | 67* | . | 4
CN(C)CCCNS(=O)(=O)c1ccc(Oc2ncc(C(F)(F)F)cc2Cl)cc1 | 32 | -1 | 35 | 95* | 1 | 15
O=C(OCc1cnc(Cl)s1)c1cccc(Cl)c1Cl | . | 0 | 1 | -5 | -14 | 20
Cc1nc(NC2=NCN(CCCN3CCOCC3)CN2)nc2c(C)cccc12 | 3 | . | . | 88* | . | 2
COCCN(Cc1ccccc1)C(=O)c1ccc(C(=O)c2ccccc2)cc1 | . | . | . | . | . | 3
